Assay outcomes (PubChem)
This is one part of a sample in which hits are shown more often than they occur.
PTEN del growth: growth suppression of PTEN-null HCT116, primary screen, cell-based, CellTiter-Glo | HCT116 PTEN-null viability, 60 h; hits give low values | viability, % at 10 µM | 140,000 tested, 1.2% active | AID 827, 2007;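 active = viability at or below a set limit, 4 SD under the median of all tested compounds, cut at about 3.7% in these data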;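 also: PTEN knockout HCT116 line with beta catenin targeted HCT116 as companion control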
HUVEC prolif 384: inhibitors of HUVEC proliferation, primary screen, cell-based, 384-well; CellTiter-Glo luminescence, 72 h; hits give low values; viability, % at 10 µM (by protocol); 86,000 tested, 1.1% active; AID 648, 2007;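 active = viability at or below 30%; inactive = viability above 30%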;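 also: 100% = median luminescence of DMSO-only cell control wells on each plate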
H69AR growth 86K: proliferation blockers of H69AR lung cancer cells, primary screen, cell-based, human, 86K library; H69AR lung tumor viability, ATP luminescence, 72 h; hits give low values; viability, % at 10 µM; 85,000 tested, 6% active; AID 598, 2007;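 active = viability at or below 40%; inactive = viability above 40%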;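 also: multidrug resistant small cell line overexpressing MRP-1 efflux transporter; 100% = mean luminescence of untreated control wells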
Fibroblast inh: antiproliferative effect on LL 47 fibroblasts – human, LL 47 cells, CellTiter-Glo luminescence, primary screen. viability, % at 10 µM. AID 719, 2007. LL 47 human lung fibroblast viability, ATP luminescence; hits give low values. 85,000 tested, 1.1% active;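 active = viability at or below 50% in the single dose screen; inactive = viability above 50%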;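 also: compound exposure lasted 72 h before the ATP readout; 100% = median luminescence of untreated cell-only wells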
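Material: human lung fibroblast line LL 47, low passage; Evaluation: viability percentage against median untreated-cell control; Buffer or medium: 15% FBS in IMEM; Incubation: 72 h compound exposure at 37 °C after overnight plating; Dosing: 0.1% DMSO in all compound wells; Measured by: CellTiter-Glo luminescence.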
HCT116 bCat-KO: primary screen for growth suppressors in beta-catenin knockout HCT116 cells (colon tumor, human); HCT116 beta-catenin knockout viability, CellTiter-Glo, 60 h; hits give low values; viability, % at 10 µM; 140,000 tested, 1.5% active; AID 818, 2007;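 active = viability at or under a set limit, the compound median less 4 SD, cut at about 6% in these data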;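 also: 0% = Hyamine 1622 control at 20 µM and 100% = untreated cell control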
* hit, by the source's call; . = no result given.

SMILES	PTEN del growth	HUVEC prolif 384	H69AR growth 86K	Fibroblast inh	HCT116 bCat-KO
O=C(CS(=O)CC(=O)N(CC(=O)NC1CCCC1)C1CCCC1)Nc1ccc(F)cc1 (stereo not given)	91	103	100	95	83
COc1ccc(-c2nnc(NC(=O)c3cc(Cl)ccc3Cl)o2)cc1	22	50	30*	76	29
COc1cc(CNC(C)(C)CO)cc(Br)c1OCc1ccc(Cl)cc1Cl	1.6*	.	.	.	1.3*
COCCCn1c(=N)c(C(=O)NCc2ccc3c(c2)OCO3)cc2c(=O)n3cccc(C)c3nc21	.	82	70	90	.
N#Cc1ccccc1Cn1cc(/C=C/[N+](=O)[O-])c2ccccc21	1.4*	.	.	.	2.1*
O=C(Nc1nccs1)C1C2/C=C\CCCCC21 (stereo not given)	97	103	96	92	104
O=c1cc(CN2CCN(c3ccccc3F)CC2)c2cc(O)c(-c3ccccc3)cc2o1	73	.	.	.	83
CCCCN(Cc1ccco1)C(=O)c1cc2c(=O)[nH]c3ccc(C)cc3c2s1	41	4.4*	28*	62	51
O=C(/C=C/c1ccccc1)NCCc1ccc2c(c1)OCCO2	102	.	.	.	96
COc1nc(Nc2nc3ccccc3c(=O)[nH]2)nc2ccc(C)cc12	.	2.6*	14*	6.7*	.
CCCCCc1c(C)c(C#N)c2nc3ccccc3n2c1-n1ccnc1C	70	.	.	.	77
Cc1nnc(-c2ccccc2)c(=O)n1/N=C/c1c(O)ccc2ccccc12	4	.	.	.	4.5*
CSc1ccc(S(=O)(=O)NCCSC(C)(C)C)cc1	75	84	85	91	66
CCN(CC)c1ccc(NC(=O)CC2Oc3ccccc3NC2=O)c(C)c1 (stereo not given)	65	78	25*	87	71
Cc1nc2c3ccccc3nc(SCC(=O)N3CC(C)CC(C)C3)n2n1 (stereo not given)	97	80	20*	97	103
COc1ccc(/C=C/C(=O)c2ccc(Cl)s2)cc1O	4	.	.	.	3.4*
CCCc1nc2oc3c(N4CCNCC4)ncnc3c2c2c1CCCC2	.	67	7.0*	84	.
Cc1ccc(NC(=S)N2CCN(C3CCCCC3)CC2)cc1	92	.	.	.	89
O=S(=O)(CCN(CCS(=O)(=O)C(F)(F)F)CC1CCCO1)C(F)(F)F (stereo not given)	1.5*	93	98	44*	1.6*
COc1ccc(-c2nn(-c3ccccc3)cc2CNC(=O)c2cccc([N+](=O)[O-])c2)cc1	72	.	.	.	74
Cn1c(=O)cc(SCC(=O)NCc2ccco2)c2ccccc21	98	90	108	88	90
Cc1c(C(=O)NC2CCCc3ccccc32)oc2ccc(S(=O)(=O)N3CCCCC3)cc12 (stereo not given)	57	.	.	.	58
O=C(c1ccc(CS(=O)(=O)c2cccc(C(F)(F)F)c2)o1)N1CCN(c2ccccn2)CC1	100	104	79	100	103
Cc1c(Cl)ccc2c1NC(=O)[C@]21N[C@@H](Cc2ccccc2)[C@H]2C(=O)N(c3ccc(F)cc3)C(=O)[C@H]21	43	67	19*	89	52
COc1cccc(NC(=O)N2CCN(c3ccc(C(F)(F)F)cn3)CC2)c1	82	112	100	.	86
SMILES	PTEN del growth	HUVEC prolif 384	H69AR growth 86K	Fibroblast inh	HCT116 bCat-KO
O=S(=O)(c1cccs1)N1CCCc2ccccc21	93	89	92	88	89
S=C(Nc1ccc(Cl)c(Cl)c1)NC1CCN(Cc2ccccc2)CC1	8	.	.	.	3.8*
Cc1cc(C(=O)c2ccccc2)c(NC(=O)CN2CCOCC2)s1	97	.	.	.	95
COc1ccc(CNCCC(c2ccc(F)cc2)c2ccc(OC)cc2)cc1 (stereo not given)	9	.	.	.	1.9*
CCc1nc(Sc2nc(C)cc(C)n2)c2oc3ccccc3c2n1	65	102	5.3*	79	72
CC(C)(C)N1C(=O)Cc2c1nc(N)c1c(N)nc(N3CCCCC3CO)c(C#N)c21 (stereo not given)	86	74	20*	88	74
CC(=O)C1=C(O)C(=O)N(Cc2ccco2)C1c1ccc2c(c1)OCO2 (stereo not given)	98	94	104	100	92
Cn1c2ccccc2c(=O)c2c(=O)n(C3CCCCC3)c(-c3cccs3)nc21	14	54	34*	41*	25
CC(C)Cc1nc2oc3c(N4CCN(C)CC4)ncnc3c2c2c1CCCC2	85	94	84	104	89
CC(C)CN=C(NS(=O)(=O)c1ccccc1)C(Cl)(Cl)Cl	4	.	.	.	4.7*
c1ccc(-c2cc3nccc(-c4ccccn4)n3n2)cc1	72	.	.	.	79
Nc1nonc1C(=O)NCCNC(=O)c1cccs1	104	93	103	108	85
COc1ccc(OC)c(NC(=O)c2nnn(Cc3ccccc3C)c2N)c1	87	.	.	.	81
CCOC(=O)c1ccc(N2Cc3ccccc3C2=N)cc1	98	.	.	.	93
COc1ccc(C(=O)Nc2ccccc2C(N)=O)cc1	92	99	87	104	85
COc1ccc(OC)c(C2C=C(c3ccc(C)c(C)c3)Nc3nnnn32)c1 (stereo not given)	90	60	14*	64	110
CCOC(=O)CSC1=C(C#N)C(c2ccccc2OC)CC(=O)N1 (stereo not given)	35	66	25*	76	31
Fc1ccc(Nc2nc(N3CCOCC3)c3ccccc3n2)cc1	.	65	35*	91	.
Cc1cc(NC(=O)C2C3C(=O)N(Cc4ccc(Cl)cc4)C(C(=O)NCc4ccccc4)C34C=CC2(C)O4)no1 (stereo not given)	82	92	98	96	72
CN1CCc2c(sc3c2C(=O)NC(c2cccs2)N3)C1 (stereo not given)	92	94	97	121	90
CCN(Cc1ccccc1)S(=O)(=O)c1ccc(C(=O)Nc2nnc(C3CC3)o2)cc1	14	69	32*	70	18
O=C(NCc1ccc2c(c1)OCO2)C1CC(c2ccc(Cl)cc2)=NO1 (stereo not given)	92	95	105	105	93
Oc1ccccc1-c1nc(NCc2ccco2)c2ccccc2n1	35	47	36*	74	38
Cc1ccc(-c2nnc(SCC(=O)Nc3ccccc3F)o2)cc1	42	70	64	49*	38
O=C(NNc1nc2cc3c(cc2s1)OCO3)c1cccc(F)c1	0.2*	.	.	.	0.6*
COc1c(F)c(F)c(C(=O)Nc2ccc(N3CCN(Cc4ccccc4)CC3)cc2)c(F)c1F	73	22*	52	91	70
CC(C)CC(NC(=O)CCl)c1ccccc1 (stereo not given)	62	.	.	.	57
O=C(Nc1ccccc1)C(=O)Nc1ccccn1	80	.	.	.	85
Cc1ccc2c(c1)c1c3n2CCN(C(=O)C2CC2)C3CCC1 (stereo not given)	90	104	91	93	83
